According to ChEMBL document CHEMBL1152709, “Tricyclic HIV integrase inhibitors: VI. SAR studies of 'benzyl flipped' C3-substituted pyrroloquinolines” (Bioorg Med Chem Lett, 2009):

How the values were obtained:
[1] = target: Human immunodeficiency virus type 1 integrase (Human immunodeficiency virus 1, UniProt Q7ZJM1); experiment: Inhibition of HIV1 HXB2 integrase strand transfer activity by microtiter assay
How it was run: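 Strand transfer measured in a microtiter format using DIG-tagged target DNA, detected with anti-DIG antibody–horseradish peroxidase conjugate. IC50 reported in nM as the mean of at least two experiments.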

[2] = system: Human immunodeficiency virus 1; experiment: Antiviral activity against HIV1 3B infected in human MT2 cells after 5 days by cell-titer assay in presence of 10% FBS; format: functional, organism-based; settings: Human immunodeficiency virus 1, 3B, MT2, 120 h
How it was run: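 MT-2 cells infected with HIV-1 IIIB (m.o.i. 0.01, 3 h), then about 1.5 × 10⁴ cells per well added to 9 concentrations of 5-fold serially diluted drug in triplicate, in culture medium with 10% FBS. Incubated 5 days at 37 °C. Viability read by CellTiter-Glo chemiluminescence after 10 min lysis at room temperature. Values are means of at least two experiments.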

[3] = system: Human immunodeficiency virus 1; experiment: Antiviral activity against HIV1 3B infected in human MT2 cells after 5 days by cell-titer method in presence of human serum albumin and alpha1-acid glycoprotein; format: functional, organism-based; settings: Human immunodeficiency virus 1, 3B, MT2, 120 h
How it was run: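 Same MT-2/HIV-1 IIIB assay (m.o.i. 0.01, 5 days at 37 °C, CellTiter-Glo read-out), run in 10% FBS with or without HSA (35 mg/ml) or α1-AGP (1.5 mg/ml). The combined-protein (serum-adjusted) EC₅₀ was calculated from the EC₅₀ values with each protein alone, using an equation derived from competitive binding assumptions.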

[4] = Oral bioavailability in rat at pH 2.2; format: ADME, organism-based; settings: in vivo
How it was run: (§1)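 Oral dosing of parent compound as a solution in EtOH, PG, PEG400 and citric acid at pH 2.2, alongside an i.v. group (pH 3.3). F (%) was calculated from p.o. versus i.v. AUC. Values are the mean of three animals per study.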

[5] = Half life in iv dosed rat at pH 3.3; format: ADME, organism-based; settings: in vivo
How it was run: (§2)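 Parent compound given i.v. as a solution in EtOH, PG, PEG400 and citric acid at pH 3.3. Total body clearance and T½ were derived from the i.v. group. Values are the mean of three animals per study.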

[6] = Clearance in iv dosed rat at pH 3.3; format: ADME, organism-based; settings: in vivo; how it was run: as §2
[7] = Oral bioavailability in dog at pH 2.2; format: ADME, organism-based, Canis lupus familiaris; settings: in vivo; how it was run: as §1
[8] = Half life in iv dosed dog at pH 3.3; format: ADME, organism-based, Canis lupus familiaris; settings: in vivo; how it was run: as §2
[9] = Clearance in iv dosed dog at pH 3.3; format: ADME, organism-based, Canis lupus familiaris; settings: in vivo; how it was run: as §2

Human immunodeficiency virus type 1 integrase, sequence (Q7ZJM1 whole entry): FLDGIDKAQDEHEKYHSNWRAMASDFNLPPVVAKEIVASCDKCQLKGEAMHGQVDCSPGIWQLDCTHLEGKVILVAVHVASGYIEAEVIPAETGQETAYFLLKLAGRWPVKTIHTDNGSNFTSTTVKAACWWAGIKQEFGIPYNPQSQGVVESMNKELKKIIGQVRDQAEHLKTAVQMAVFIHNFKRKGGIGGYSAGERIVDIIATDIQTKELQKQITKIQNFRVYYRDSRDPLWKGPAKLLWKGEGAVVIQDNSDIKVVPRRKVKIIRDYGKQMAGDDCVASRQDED

In the case of `COc1c2c(c(O)c3ncc(Cc4ccc(F)cc4)cc13)C(=O)N(Cc1ccc(F)cc1)C2`, the IC50 [1] is reported as 0.6 µM and the EC50 [2] is reported as 0.105 µM.

With `CN1Cc2c(c(O)c3ncc(Cc4ccc(F)cc4)cc3c2N(C)S(C)(=O)=O)C1=O` the IC50 [1] was 0.08 µM, the EC50 [2] was 0.002 µM and the EC50 [3] was 0.007 µM. For the same molecule, the bioavailability [4] was 12%, the half-life [5] was 0.4 h and the clearance [6] was 8.17 mL/min/kg. For the same molecule, the bioavailability [7] was 47%, the half-life [8] was 4.4 h and the clearance [9] was 2.17 mL/min/kg.

In the case of `COc1c2c(c(O)c3ncc(Cc4ccc(F)cc4)cc13)C(=O)N(C)C2`, the IC50 [1] is reported as 0.1 µM and the EC50 [2] is reported as 0.02 µM.

`COc1c2c(c(O)c3ncc(Cc4ccc(F)cc4)cc13)C(=O)NC2` gave an IC50 [1] of 0.014 µM, an EC50 [2] of 0.016 µM and an EC50 [3] of 0.027 µM.

Molecule `CN1Cc2c(c(O)c3ncc(Cc4ccc(F)c(Cl)c4)cc3c2N(C)S(C)(=O)=O)C1=O` has an IC50 [1] of 0.265 µM, an EC50 [2] of 0.0011 µM and an EC50 [3] of 0.035 µM. The bioavailability [4] was 11%, the half-life [5] was 1.7 h and the clearance [6] was 3.67 mL/min/kg. It also gave a bioavailability [7] of 60%, a half-life [8] of 8.8 h and a clearance [9] of 2 mL/min/kg.
